From ChEMBL document CHEMBL4680121, “Development of (4-methoxyphenyl)-1H-tetrazol-5-amine regioisomers as a new class of selective antitubercular agents” (Eur J Med Chem, 2020) come the findings set out here.

What all share (format): functional
Assay [1] deals with Mycobacterium tuberculosis. Briefly: Antitubercular activity against PAS/INH/EMB/RMP-resistant Mycobacterium tuberculosis Spec.210 assessed as inhibition of microbial growth incubated for 1 week by MABA method. The settings on record: Mycobacterium tuberculosis, 210, 168 h; time 1 weeks. The method in brief: (§1)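 Microplate Alamar Blue assay in Middlebrook 7H9 broth with 10% OADC. Inoculum from fresh LJ culture was adjusted to McFarland 1 and diluted 1:20. DMSO stocks were two-fold serially diluted to final 0.125–512 µg/ml, with growth and sterile controls. Plates ran 1 week at 37 °C, then Alamar blue was added for 24 h. MIC is the lowest concentration preventing the blue-to-pink change.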

In assay [2] the test system is Mycobacterium tuberculosis. Briefly: Antitubercular activity against INH-resistant Mycobacterium tuberculosis Spec.800 harboring InhA promoter mutation assessed as inhibition of microbial growth incubated for 1 week by MABA method. To be noted: time 1 weeks. The essentials:
as §1
(The colour change of resazurin is a common sign of viable cells or microbes.)

Assay [3] concerns Mycobacterium tuberculosis. Put plainly: Potency index, Ratio of rifampicin MIC to test compound MIC for antitubercular activity against PAS/INH/EMB/RMP-resistant Mycobacterium tuberculosis Spec.210 assessed as inhibition of microbial growth incubated for 1 week by MABA method. To be noted: time 1 weeks.
Assay [4] has as its system Mycobacterium tuberculosis. Put plainly: Potency index, Ratio of ethambutol MIC to test compound MIC for antitubercular activity against PAS/INH/EMB/RMP-resistant Mycobacterium tuberculosis Spec.210 assessed as inhibition of microbial growth incubated for 1 week by MABA method. To be noted: time 1 weeks.
The test system of assay [5] is Mycobacterium tuberculosis. Briefly: Potency index, Ratio of isoniazid MIC to test compound MIC for antitubercular activity against PAS/INH/EMB/RMP-resistant Mycobacterium tuberculosis Spec.210 assessed as inhibition of microbial growth incubated for 1 week by MABA method. To be noted: time 1 weeks.
In assay [6] the test system is Mycobacterium tuberculosis. Put plainly: Potency index, Ratio of streptomycin MIC to test compound MIC for antitubercular activity against PAS/INH/EMB/RMP-resistant Mycobacterium tuberculosis Spec.210 assessed as inhibition of microbial growth incubated for 1 week by MABA method. The settings on record: time 1 weeks.
Assay [7] has as its system Mycobacterium tuberculosis. Put plainly: Antitubercular activity against PAS/INH/EMB/RMP-resistant Mycobacterium tuberculosis Spec.210 assessed as inhibition of microbial growth by classical test tube method. The method in brief: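 Classical test-tube serial dilution in Youmans' modified Proskauer–Beck liquid medium with 10% bovine serum. Inoculum came from 14-day-old cultures. Compounds were given as DMSO solutions (stock 10 mg/ml), diluted geometrically in medium to 3.1–100 µg/ml, and incubated at 37 °C. MIC is the minimum concentration inhibiting growth relative to a no-compound control.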

Molecules are shown by their SMILES. Where only a bound is given, the exact number is not on record here.

As a reminder, the MIC is the least concentration at which growth counts as inhibited. In the case of `COc1ccc(Nc2nnnn2-c2ccc(F)cc2)cc1`, the MIC in assay [1] was determined as 8 mg/L; in assay [2], 128 mg/L. For the same compound, the Ratio in assay [3], in assay [4], in assay [5] and in assay [6] was 2 in each case.

Consider `COc1ccc(Nc2nnnn2-c2ccc(Br)cc2)cc1`, for which the MIC in assay [1] turned out to be 16 mg/L; in assay [2] it was 256 mg/L.

`COc1ccc(-n2nnnc2Nc2cccc(F)c2)cc1`: the MIC in assay [1] came to 8 mg/L; in assay [2], 256 mg/L. Also, the Ratio in assay [3], in assay [4], in assay [5] and in assay [6] was 2 each time.

For `COc1ccc(NC(=S)Nc2ccccc2Br)cc1`, the MIC in assay [7] is 50 mg/L.

For `COc1ccc(-n2nnnc2Nc2cccc(Cl)c2)cc1`, the MIC stood at 32 mg/L in assay [1] and 256 mg/L in assay [2].

Take `COc1ccc(NC(=S)Nc2ccccc2F)cc1`: the minimal inhibitory concentration (MIC) in assay [7] was determined as 100 mg/L.

With `COc1ccc(-n2nnnc2Nc2ccccc2Br)cc1`, the MIC was determined as 64 mg/L in assay [1] and 512 mg/L in assay [2].

On to `CC[C@@H](CO)NCCN[C@@H](CC)CO` [ETHAMBUTOL], for which the MIC in assay [1] was determined as 32 mg/L; in assay [2], 2 mg/L; in assay [7], 50 mg/L.

As to `COc1ccc(-n2nnnc2Nc2ccccc2F)cc1`, in assay [1], the MIC is 16 mg/L.

For `COc1ccc(Nc2nnnn2-c2cccc(F)c2)cc1`, the MIC in assay [1] stood at 16 mg/L; in assay [2] it was 256 mg/L.

In the case of `COc1ccc(NC(=S)Nc2cccc(Cl)c2)cc1`, in assay [7], the MIC was determined as 100 mg/L.

`COc1ccc(-n2nnnc2Nc2ccc(F)cc2)cc1`: the MIC in assay [1] worked out at 32 mg/L; in assay [2], 512 mg/L.

`COc1ccc(Nc2nnnn2-c2ccccc2F)cc1`: the MIC in assay [1] is 16 mg/L.

As to `CN[C@@H]1[C@H](O[C@H]2[C@H](O[C@H]3[C@H](O)[C@@H](O)[C@H](N=C(N)N)[C@@H](O)[C@@H]3N=C(N)N)O[C@@H](C)[C@]2(O)C=O)O[C@@H](CO)[C@H](O)[C@H]1O` [STREPTOMYCIN], the figures for the minimum inhibitory concentration (MIC) in assay [1], in assay [2] and in assay [7] were 16 mg/L, 1 mg/L and 25 mg/L, respectively.

With `COc1ccc(Nc2nnnn2-c2ccccc2Br)cc1`, the values for the MIC in assay [1] and in assay [2] were 16 mg/L and 256 mg/L, respectively.

For the compound `COc1ccc(NC(=S)Nc2ccccc2Cl)cc1`, the MIC in assay [7] is 50 mg/L.

Take `COc1ccc(NC(=S)Nc2ccc(Br)cc2)cc1`: the MIC in assay [7] was greater than 100 mg/L.

Turning to `COc1ccc(Nc2nnnn2-c2ccccc2Cl)cc1`, the results for the MIC in assay [1] and in assay [2] were 8 mg/L and 128 mg/L, respectively. The Ratio in assay [3], in assay [4], in assay [5] and in assay [6] was 2 each time.

For `COc1ccc(NC(=S)Nc2cccc(F)c2)cc1`, in assay [7], the MIC amounted to 100 mg/L.

For the compound `NNC(=O)c1ccncc1` [ISONIAZID], the minimal inhibitory concentration (MIC) in assay [1] was found to be 16 mg/L; in assay [2], 2 mg/L; in assay [7] it was 12.5 mg/L.

For the compound `COc1ccc(-n2nnnc2Nc2ccccc2Cl)cc1`, the results for the MIC in assay [1] and in assay [2] were 8 mg/L and 256 mg/L, respectively. Further, the Ratio in assay [3], in assay [4], in assay [5] and in assay [6] was 2 throughout.

`COc1ccc(NC(S)=Nc2ccc(F)cc2)cc1`: the MIC in assay [7] came to 100 mg/L.

Turning to `CO[C@H]1/C=C/O[C@@]2(C)Oc3c(C)c(O)c4c(O)c(c(/C=N/N5CCN(C)CC5)c(O)c4c3C2=O)NC(=O)/C(C)=C\C=C\[C@H](C)[C@H](O)[C@@H](C)[C@@H](O)[C@@H](C)[C@H](OC(C)=O)[C@@H]1C` [RIFAMPIN], the MIC is 32 mg/L in assay [1], 1 mg/L in assay [2] and 50 mg/L in assay [7].

As for `COc1ccc(Nc2nnnn2-c2cccc(Br)c2)cc1`, the MIC was 16 mg/L in assay [1] and 256 mg/L in assay [2].

Take `COc1ccc(-n2nnnc2Nc2ccc(Cl)cc2)cc1`: the MIC turned out to be 16 mg/L in assay [1] and 256 mg/L in assay [2].

As for `COc1ccc(NC(=S)Nc2cccc(Br)c2)cc1`, the MIC in assay [7] was determined as 50 mg/L.

With `COc1ccc(Nc2nnnn2-c2ccc(Cl)cc2)cc1`, the MIC in assay [1] stood at 8 mg/L; in assay [2], 128 mg/L. Further, the Ratio in assay [3], in assay [4], in assay [5] and in assay [6] was 2 in each case.

As to `COc1ccc(Nc2nnnn2-c2cccc(Cl)c2)cc1`, the minimum inhibitory concentration (MIC) is 8 mg/L in assay [1] and 128 mg/L in assay [2]. Moreover, the Ratio in assay [3], in assay [4], in assay [5] and in assay [6] was 2 each time.

With `COc1ccc(NC(=S)Nc2ccc(Cl)cc2)cc1`, the MIC in assay [7] was determined as 50 mg/L.
